Four molecules from ChEMBL document CHEMBL1141219, “Chemoenzymatic synthesis of a series of 4-substituted glutamate analogues and pharmacological characterization at human glutamate transporters subtypes 1-3” (J Med Chem, 2005) can be followed below.

Sequence of Excitatory amino acid transporter 1 (Homo sapiens) (P43003 whole entry): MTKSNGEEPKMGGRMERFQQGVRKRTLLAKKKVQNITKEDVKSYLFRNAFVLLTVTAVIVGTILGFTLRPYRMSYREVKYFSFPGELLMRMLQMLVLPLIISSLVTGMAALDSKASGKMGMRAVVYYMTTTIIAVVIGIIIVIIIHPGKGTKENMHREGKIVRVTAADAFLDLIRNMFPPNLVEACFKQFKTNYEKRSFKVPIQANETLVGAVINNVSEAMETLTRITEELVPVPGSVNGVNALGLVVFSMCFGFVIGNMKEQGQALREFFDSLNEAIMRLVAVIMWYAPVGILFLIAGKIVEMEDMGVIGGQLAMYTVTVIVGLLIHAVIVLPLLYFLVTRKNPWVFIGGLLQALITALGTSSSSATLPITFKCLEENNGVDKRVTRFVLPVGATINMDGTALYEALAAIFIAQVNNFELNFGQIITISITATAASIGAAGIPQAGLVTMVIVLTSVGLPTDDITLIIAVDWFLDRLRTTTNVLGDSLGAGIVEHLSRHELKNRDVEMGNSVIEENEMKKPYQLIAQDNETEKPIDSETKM

The first test concerns the target Excitatory amino acid transporter 1 (Homo sapiens) (UniProt P43003). In words: Binding affinity to human EAAT1 expressed in HEK293 cells in FMP (FLPR) assay. Format: functional, cell-based. Put shortly:
(§1)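 HEK293 cells stably expressing the human transporter, seeded on poly-D-lysine plates in DMEM with 10% dialyzed FBS and G-418 for 16–24 h. Cells washed in Krebs buffer (pH 7.4), then loaded with FMP dye for 30 min at 37 °C. Read at room temperature, excitation 530 nm and emission 560 nm, for up to 1 min after substrate addition. Non-substrate inhibitors were preincubated and tested against 30 μM Glu. Seven-concentration curves from maximal responses, duplicate, at least three times.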
Regarding `N[C@@H](C[C@H](O)C(=O)O)C(=O)O`, the pKm worked out at 4.06.

Molecule `N[C@@H](C[C@@H](O)C(=O)O)C(=O)O` returned a pKm of 3.

In turn, `C[C@H](C[C@H](N)C(=O)O)C(=O)O` registered a pKm of 4.92.

`N[C@@H](CCC(=O)O)C(=O)O` displayed a pKm of 5.04.

The target of a further test is Excitatory amino acid transporter 2 (Homo sapiens) (UniProt P43004). In words: Binding affinity to human EAAT2 expressed in HEK293 cells in FMP (FLPR) assay. Format: functional, cell-based. Put shortly: as §1
Sequence of Excitatory amino acid transporter 2 (Homo sapiens) (P43004 whole entry): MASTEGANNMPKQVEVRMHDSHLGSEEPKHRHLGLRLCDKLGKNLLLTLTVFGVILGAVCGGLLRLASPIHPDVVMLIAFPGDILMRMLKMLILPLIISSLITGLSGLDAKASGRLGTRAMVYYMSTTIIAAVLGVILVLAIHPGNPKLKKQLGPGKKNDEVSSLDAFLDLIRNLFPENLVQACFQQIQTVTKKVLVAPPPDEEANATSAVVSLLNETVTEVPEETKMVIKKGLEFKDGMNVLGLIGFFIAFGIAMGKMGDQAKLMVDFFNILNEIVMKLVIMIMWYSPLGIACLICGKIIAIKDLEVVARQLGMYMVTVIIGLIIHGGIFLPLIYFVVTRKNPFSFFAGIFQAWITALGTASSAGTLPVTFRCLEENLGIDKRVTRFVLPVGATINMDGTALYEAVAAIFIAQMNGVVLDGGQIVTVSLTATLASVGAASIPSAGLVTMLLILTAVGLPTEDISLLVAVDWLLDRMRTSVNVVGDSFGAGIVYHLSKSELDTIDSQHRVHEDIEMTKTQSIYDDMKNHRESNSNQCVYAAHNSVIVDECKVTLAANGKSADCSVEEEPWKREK
Take `N[C@@H](C[C@H](O)C(=O)O)C(=O)O`: the pKm came out at 4.21.

On to `N[C@@H](C[C@@H](O)C(=O)O)C(=O)O`, for which the pKm was found to be 3.

Molecule `N[C@@H](CCC(=O)O)C(=O)O` gave a pKm of 4.69.

Another test concerns the target T1, Excitatory amino acid transporter 3 (Homo sapiens) (UniProt P43005).
T1 sequence (whole entry): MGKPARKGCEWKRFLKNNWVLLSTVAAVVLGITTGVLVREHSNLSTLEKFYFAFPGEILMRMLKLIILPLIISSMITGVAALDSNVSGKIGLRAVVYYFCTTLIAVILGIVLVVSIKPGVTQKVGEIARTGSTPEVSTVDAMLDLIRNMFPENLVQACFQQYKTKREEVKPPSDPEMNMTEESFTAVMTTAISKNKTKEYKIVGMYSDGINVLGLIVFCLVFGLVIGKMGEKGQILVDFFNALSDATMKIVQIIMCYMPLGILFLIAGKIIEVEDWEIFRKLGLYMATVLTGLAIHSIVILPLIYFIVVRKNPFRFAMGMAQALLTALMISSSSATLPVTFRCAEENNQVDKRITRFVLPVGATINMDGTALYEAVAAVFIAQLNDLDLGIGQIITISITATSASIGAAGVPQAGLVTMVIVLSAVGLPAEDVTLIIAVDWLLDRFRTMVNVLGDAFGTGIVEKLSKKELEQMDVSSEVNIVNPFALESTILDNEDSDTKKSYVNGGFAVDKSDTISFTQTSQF
Nature of the test: Binding affinity to human EAAT3 expressed in HEK293 cells in FMP (FLPR) assay. Type of test: functional, cell-based. The method in brief: as §1
Consider `N[C@@H](C[C@H](O)C(=O)O)C(=O)O`, for which the pKm turned out to be 4.16.

Regarding `N[C@@H](C[C@@H](O)C(=O)O)C(=O)O`, the pKm stood at 3.

In turn, `N[C@@H](CCC(=O)O)C(=O)O` displayed a pKm of 4.61.
